Measurements as given in ChEMBL document CHEMBL1938236, “Design and synthesis of small molecular dual inhibitor of falcipain-2 and dihydrofolate reductase as antimalarial agent” (Bioorg Med Chem Lett, 2012).
The source made the active and inactive calls. No cut-off for these calls is given here.

Key:
Plasmodium falciparum [1] = experiment: Inhibition of Plasmodium falciparum DHFR assessed as oxidation of NADPH to NADP+ at 10 uM after 15 mins spectrophotometric assay
[2] = Inhibition of Plasmodium falciparum DHFR assessed as oxidation of NADPH to NADP+ after 15 mins spectrophotometric assay
Method in brief: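 Purified P. falciparum DHFR was preincubated 15 min on ice with graded compound concentrations in buffer containing NADPH, 50 mM TES pH 7.0, 1 mM EDTA, 75 mM 2-mercaptoethanol and 1 mg/mL BSA. DHF was then added to start the reaction, and NADPH oxidation was followed by absorbance at 340 nm. IC50 came from percent inhibition versus concentration plots, three independent experiments.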

Plasmodium falciparum [3] = experiment: Inhibition of Plasmodium falciparum falcipain-2 using Z-Leu-Arg-AMC as substrate at 10 uM after 30 mins by spectrophotometric assay
Plasmodium berghei [4] = experiment: Antimalarial activity against Plasmodium berghei ANKA infected in Kunming mouse assessed as reduction of parasitemia at 10 mg/kg, ip for 4 days measured on day 5; type: functional; set-up: scale not given: the % may be the effect or the level left; details: route intraperitoneal
Plasmodium berghei [5] = experiment: Antimalarial activity against Plasmodium berghei ANKA infected in Kunming mouse assessed as mouse survival at 10 mg/kg, ig for 4 days measured on day 10
[6] = Inhibition of Plasmodium falciparum falcipain-2 using Z-Leu-Arg-AMC as substrate after 30 mins by spectrophotometric assay
Method in brief: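 FP-2 (30 nM) was preincubated 30 min at room temperature with graded compound concentrations in 100 mM sodium acetate pH 5.5 with 10 mM DTT, DMSO ≤1%. Z-Leu-Arg-AMC in the same buffer was then added, and fluorescence (ex 355/em 460) was monitored for 30 min at room temperature. IC50 came from percent inhibition versus concentration plots, three independent experiments.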

Plasmodium berghei [7] = experiment: Antimalarial activity against Plasmodium berghei ANKA infected in Kunming mouse assessed as reduction of parasitemia at 3 mg/kg, ig for 4 days measured on day 5; set-up: scale not given: the % may be the effect or the level left; details: route intragastric
Plasmodium berghei [8] = experiment: Antimalarial activity against Plasmodium berghei ANKA infected in Kunming mouse assessed as mouse survival at 9 mg/kg, ip for 4 days measured on day 10; type: functional, organism-based; set-up: dose 9 mg/kg; details: in the assay text read “ig for 4 days” for “ip for 4 days”
Method in brief: (§1)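 Kunming mice (groups of 10, 20 2 g) infected ip with 0.2 mL of RBC (5 × 10⁶) from P. berghei ANKA-infected mice. The compound was given intragastrically starting 5 h post-infection, for 4 consecutive days, at 3, 9 or 18 mg kg⁻¹ d⁻¹ (4-day suppressive test). Parasitemia was counted as infected RBC per 1000 RBC on day 5, and reduction was calculated as 100 − 100 × (treated/control mean % parasitemia). Survivors were counted on day 10.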

Plasmodium falciparum [9] = experiment: Ratio of N-(2,3-dihydrobenzo[b][1,4]dioxin-6-yl)-3-(4-(N-phenethylsulfamoyl)phenyl)propanamide IC50 to compound IC50 for Plasmodium falciparum DHFR
Plasmodium berghei [10] = experiment: Antimalarial activity against Plasmodium berghei ANKA infected in Kunming mouse assessed as reduction of parasitemia at 18 mg/kg, ip for 4 days measured on day 5; type: functional; set-up: scale not given: the % may be the effect or the level left; details: route intragastric, in the assay text read “ig for 4 days” for “ip for 4 days”; method in brief: as §1
Plasmodium berghei [11] = experiment: Antimalarial activity against Plasmodium berghei ANKA infected in Kunming mouse assessed as reduction of parasitemia at 9 mg/kg, ip for 4 days measured on day 5; type: functional; set-up: scale not given: the % may be the effect or the level left; details: route intragastric, in the assay text read “ig for 4 days” for “ip for 4 days”; method in brief: as §1
Plasmodium berghei [12] = experiment: Antimalarial activity against Plasmodium berghei ANKA infected in ig dosed Kunming mouse assessed as reduction of parasitemia administered for 4 days measured on day 5
Plasmodium berghei [13] = experiment: Antimalarial activity against Plasmodium berghei ANKA infected in Kunming mouse assessed as mouse survival at 3 mg/kg, ip for 4 days measured on day 10; type: functional, organism-based; set-up: dose 3 mg/kg; details: in the assay text read “ig for 4 days” for “ip for 4 days”; method in brief: as §1
Plasmodium berghei [14] = experiment: Antimalarial activity against Plasmodium berghei ANKA infected in Kunming mouse assessed as mouse survival at 18 mg/kg, ip for 4 days measured on day 10; type: functional, organism-based; set-up: dose 18 mg/kg; details: in the assay text read “ig for 4 days” for “ip for 4 days”; method in brief: as §1
Plasmodium falciparum [15] = experiment: Ratio of N-(2,3-dihydrobenzo[b][1,4]dioxin-6-yl)-3-(4-(N-phenethylsulfamoyl)phenyl)propanamide IC50 to compound IC50 for Plasmodium falciparum falcipain-2

| Structure (SMILES) | inhibition (Plasmodium falciparum [1]) [%] | IC50 [2] [µM] | inhibition (Plasmodium falciparum [3]) [%] | IC50 [6] [µM] | other results |
| --- | --- | --- | --- | --- | --- |
| COc1ccc(NC(=O)CCc2ccc(S(=O)(=O)NCCc3ccccc3)cc2)cc1O | 46.1 | 12.6 | 13.6 | – | – |
| CCN(CC)CCCC(C)Nc1ccnc2cc(Cl)ccc12.O=P(O)(O)O.O=P(O)(O)O (centres undefined) [CHLOROQUINE PHOSPHATE] | – | – | – | – | Activity (Plasmodium berghei [4]): 100%; Activity (Plasmodium berghei [5]): Active |
| O=C(CCc1ccc(S(=O)(=O)NCCc2ccccc2)cc1)NCc1cccs1 | 10.8 | – | 15.2 | – | – |
| O=C(CCc1ccc(S(=O)(=O)Nc2ccc(F)c(Cl)c2)cc1)Nc1ccc2c(c1)OCCO2 | 46.5 | 16.8 | 32.7 | 13.2 | – |
| COc1ccc(NC(=O)CCc2ccc(S(=O)(=O)NCCc3ccccc3)cc2)cc1OC | 51.2 | 9.4 | 15 | – | – |
| CCc1nnc(NC(=O)CCc2ccc(S(=O)(=O)NCCc3ccccc3)cc2)s1 | 31.6 | 19.8 | 46.5 | 8.1 | – |
| O=C(CCc1ccc(S(=O)(=O)NCCc2ccccc2)cc1)NCc1ccccn1 | 17.9 | – | 10.7 | – | – |
| O=C(Cc1ccc(S(=O)(=O)NCCc2ccccc2)cc1)Nc1ccc2c(c1)OCCO2 | 68 | 5 | < 5 | – | – |
| COc1ccc(NS(=O)(=O)c2ccc(CCC(=O)Nc3ccc4c(c3)OCCO4)cc2)cc1OC | 23.2 | – | 6.3 | – | – |
| CCc1nnc(NC(=O)CCc2ccc(S(=O)(=O)Nc3ccc(F)c(Cl)c3)cc2)s1 | 70.6 | 1.8 | 45.1 | 9.8 | – |
| CCc1nnc(NC(=O)CCc2ccc(S(=O)(=O)Nc3ccc(F)cc3)cc2)s1 | 67.5 | 6.3 | 72.9 | 7 | Activity (Plasmodium berghei [7]): 44.6%; Activity (Plasmodium berghei [8]): Active; Ratio IC50 (Plasmodium falciparum [9]): 6; Activity (Plasmodium berghei [10]): 75.6%; Activity (Plasmodium berghei [11]): 53.6%; Activity (Plasmodium berghei [12]): Dose dependent effect; Activity (Plasmodium berghei [13]): Active; Activity (Plasmodium berghei [14]): Active; Ratio IC50 (Plasmodium falciparum [15]): 8 |
| O=C(Nc1ccc2c(c1)OCCO2)c1ccc(S(=O)(=O)NCCc2ccccc2)cc1 | 11.8 | – | < 5 | – | – |
| O=C(CCc1ccc(S(=O)(=O)NCc2ccccc2)cc1)Nc1ccc2c(c1)OCCO2 | 15.6 | – | < 5 | – | – |
| CC(C)C[C@H](NC(=O)[C@H]1O[C@@H]1C(=O)O)C(=O)NCCCCN=C(N)N [E-64] | – | – | 97.4 | 0.017 | – |
| O=C(CCc1ccc(S(=O)(=O)NCCc2ccccc2)cc1)Nc1ccc2c(c1)OCCO2 | 26.5 | 35.5 | 23 | 54.2 | – |
| O=C(CCc1ccc(S(=O)(=O)NCCc2ccccc2)cc1)Nc1nc(-c2ccccc2)cs1 | 34.8 | 14.6 | 94.5 | 2.7 | – |
| COc1cccc(NS(=O)(=O)c2ccc(CCC(=O)Nc3ccc4c(c3)OCCO4)cc2)c1 | 9.3 | – | 17.9 | – | – |
| O=C(CCc1ccc(S(=O)(=O)NCCc2ccccc2)cc1)Nc1nc2ccccc2s1 | 37.9 | 15.1 | 41.5 | 8.9 | – |
| CCc1nc(N)nc(N)c1-c1ccc(Cl)cc1 [PYRIMETHAMINE] | 98.9 | 0.02 | – | – | – |
